Measured values of several laboratories.
Each line is one published result; the experiments were not run side by side.
Organism: Enterococcus faecalis
Read-out: microbial growth

SMILES	assay	system	conditions	MIC
CSc1ccc(-c2nc3ccccc3[nH]2)cc1	broth dilution	ATCC29212		64 µg/mL
Cc1ccc(C)n1-c1ccc(-c2nnc(-c3ccc(N(C)C)cc3)[nH]2)cc1	broth dilution	ATCC14506	18 h	31.2 µg/mL
O=C(Nc1ccc2c(c1)OC(F)(F)O2)Nc1ccc(Cl)c(C(F)(F)F)c1				3 µM
CN[C@H](CC(C)C)C(=O)N[C@H]1C(=O)N[C@@H](CC(N)=O)C(=O)N[C@H]2C(=O)N[C@H]3C(=O)N[C@H](C(=O)N[C@H](C(=O)O)c4cc(O)cc(O)c4-c4cc3ccc4O)[C@H](O)c3ccc(c(Cl)c3)Oc3cc2cc(c3O[C@@H]2O[C@H](CO)[C@@H](O)[C@H](O)[C@H]2O[C@H]2C[C@](C)(N)[C@H](O)[C@H](C)O2)Oc2ccc(cc2Cl)[C@H]1O	broth dilution	ATCC29212		2 µg/mL
Cc1ccc2nc(-c3ccc(F)cc3)[nH]c2c1	broth dilution	ATCC29212		64 µg/mL
CC1(C)S[C@@H]2[C@H](NC(=O)[C@H](N)c3ccccc3)C(=O)N2[C@H]1C(=O)O	broth dilution	ATCC29212		1 µg/mL
Cc1ccc(C)n1-c1ccc(-c2nnc(-c3cccc([N+](=O)[O-])c3)[nH]2)cc1	broth dilution	ATCC14506	18 h	31.2 µg/mL
C/C(O)=C1\C(=O)C(CC(C)C)N(C(=O)CCCCCc2ccccc2)C1=O (centres unmarked)	broth dilution	ATCC33186		< 0.7 µg/mL
C/C=C(\C)c1cc(OC(=O)c2c(C)c(Cl)c(O)c(Cl)c2O)c(C)c(O)c1C(=O)O	broth dilution	ATCC29212		> 64 µg/mL
CC(C)Oc1c(NC(=O)c2ccc(NC(=O)[C@H](CC(N)=O)NC(=O)c3ccc(NC(=O)c4ccc(C#N)cn4)cc3)cc2)ccc(C(=O)Nc2ccc(C(=O)O)cc2)c1O		ATCC29212		0.125 µg/mL
Cc1ccc(C)n1-c1ccc(-c2nnc(-c3ccccc3Cl)[nH]2)cc1	broth dilution	ATCC14506	18 h	16 µg/mL
Cc1ccc2nc(-c3ccco3)n(Cc3ccccc3)c2c1	broth dilution	ATCC29212		128 µg/mL
Cc1ccc(C)n1-c1ccc(-c2nnc(-c3ccccc3[N+](=O)[O-])[nH]2)cc1	broth dilution	ATCC14506	18 h	31.2 µg/mL
Cc1ccc2nc(-c3ccc(Cl)cc3)n(Cc3ccccc3)c2c1	broth dilution	ATCC29212		16 µg/mL
CC(C)Oc1c(NC(=O)c2ccc(NC(=O)[C@H](CC(N)=O)NC(=O)c3ccc(NC(=O)c4ccc(C#N)s4)cc3)cc2)ccc(C(=O)Nc2ccc(C(=O)O)cc2)c1O		ATCC29212		0.25 µg/mL
Cc1cc(=O)[nH]n1C(=O)c1ccc(-n2c(C)ccc2C)cc1	broth dilution	ATCC14506	18 h	125 µg/mL
Cc1ccc2nc(-c3cccc(O)c3)[nH]c2c1	broth dilution	ATCC29212		64 µg/mL
C/C(=C\c1ccc(O)cc1)C(=O)Nc1ccc(C(=O)N[C@@H](CC(N)=O)C(=O)Nc2ccc(C(=O)Nc3ccc(C(=O)Nc4ccc(C(=O)O)cc4)c(O)c3OC(C)C)cc2)cc1		ATCC29212		0.5 µg/mL
Cc1ccc(C)n1-c1ccc(-c2nnco2)cc1	broth dilution	ATCC14506	18 h	2 µg/mL
COc1cccc(-c2nc3ccccc3n2Cc2ccccc2)c1	broth dilution	ATCC29212		64 µg/mL
